Measured values published in ChEMBL document CHEMBL1143592, “N-terminal sugar conjugation and C-terminal Thr-for-Thr(ol) exchange in radioiodinated Tyr3-octreotide: effect on cellular ligand trafficking in vitro and tumor accumulation in vivo” (J Med Chem, 2005).

Experiments:
[1] = molecular target: Somatostatin receptor type 1 (Homo sapiens, UniProt P30872); experiment: In vitro inhibition of [125I][Leu8,D-Trp22,Tyr25] somatostatin 28 binding to human somatostatin receptor type 1 expressed in CHO-K1 cells; (n=3); assay type: cell-based
Somatostatin receptor type 1, sequence (P30872 whole entry): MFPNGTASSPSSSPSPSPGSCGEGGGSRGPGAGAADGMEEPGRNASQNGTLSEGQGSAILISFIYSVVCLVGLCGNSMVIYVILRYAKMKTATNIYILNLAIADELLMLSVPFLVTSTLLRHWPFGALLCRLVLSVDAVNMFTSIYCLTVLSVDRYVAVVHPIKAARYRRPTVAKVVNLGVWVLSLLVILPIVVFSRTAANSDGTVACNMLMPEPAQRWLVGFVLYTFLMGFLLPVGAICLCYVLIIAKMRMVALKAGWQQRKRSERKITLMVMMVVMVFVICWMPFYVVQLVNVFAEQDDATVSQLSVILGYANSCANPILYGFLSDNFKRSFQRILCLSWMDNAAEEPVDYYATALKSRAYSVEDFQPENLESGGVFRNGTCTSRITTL

[2] = molecular target: Somatostatin receptor type 5 (Homo sapiens, UniProt P35346); experiment: In vitro inhibition of [125I][Leu8,D-Trp22,Tyr25] somatostatin 28 binding to human somatostatin receptor type 5 expressed in CHO-K1 cells; (n=3); assay type: cell-based
Somatostatin receptor type 5, sequence (P35346 whole entry): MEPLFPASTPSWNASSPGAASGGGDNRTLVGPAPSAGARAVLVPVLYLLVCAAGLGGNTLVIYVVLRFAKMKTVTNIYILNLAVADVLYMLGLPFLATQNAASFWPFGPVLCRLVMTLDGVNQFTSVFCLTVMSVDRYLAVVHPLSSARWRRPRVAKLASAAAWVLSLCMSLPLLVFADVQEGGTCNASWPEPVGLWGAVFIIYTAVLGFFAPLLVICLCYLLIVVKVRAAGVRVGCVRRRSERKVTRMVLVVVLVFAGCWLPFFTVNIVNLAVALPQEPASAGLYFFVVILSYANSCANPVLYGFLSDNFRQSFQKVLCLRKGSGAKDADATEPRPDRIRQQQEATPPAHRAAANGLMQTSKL

[3] = molecular target: T1, Somatostatin receptor type 2 (Homo sapiens, UniProt P30874); experiment: In vitro inhibition of [125I][Leu8,D-Trp22,Tyr25] somatostatin 28 binding to human somatostatin receptor type 2 expressed in CCL39 cells; (n=3); assay type: cell-based
T1 sequence (P30874 whole entry): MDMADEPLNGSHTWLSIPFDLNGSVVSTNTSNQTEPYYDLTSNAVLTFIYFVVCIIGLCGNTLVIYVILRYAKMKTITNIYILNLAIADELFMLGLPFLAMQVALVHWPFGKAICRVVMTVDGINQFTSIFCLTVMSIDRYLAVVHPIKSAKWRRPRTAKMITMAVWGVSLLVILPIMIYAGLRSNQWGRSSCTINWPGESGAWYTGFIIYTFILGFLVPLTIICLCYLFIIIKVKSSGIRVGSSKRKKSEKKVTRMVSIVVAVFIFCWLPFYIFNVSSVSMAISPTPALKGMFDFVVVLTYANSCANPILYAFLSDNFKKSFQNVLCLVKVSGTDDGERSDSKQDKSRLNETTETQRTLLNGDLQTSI

[4] = molecular target: Somatostatin receptor type 3 (Homo sapiens, UniProt P32745); experiment: In vitro inhibition of [125I][Leu8,D-Trp22,Tyr25] somatostatin 28 binding to human somatostatin receptor type 3 expressed in CCL39 cells; (n=3); assay type: cell-based
Somatostatin receptor type 3, sequence (P32745 whole entry): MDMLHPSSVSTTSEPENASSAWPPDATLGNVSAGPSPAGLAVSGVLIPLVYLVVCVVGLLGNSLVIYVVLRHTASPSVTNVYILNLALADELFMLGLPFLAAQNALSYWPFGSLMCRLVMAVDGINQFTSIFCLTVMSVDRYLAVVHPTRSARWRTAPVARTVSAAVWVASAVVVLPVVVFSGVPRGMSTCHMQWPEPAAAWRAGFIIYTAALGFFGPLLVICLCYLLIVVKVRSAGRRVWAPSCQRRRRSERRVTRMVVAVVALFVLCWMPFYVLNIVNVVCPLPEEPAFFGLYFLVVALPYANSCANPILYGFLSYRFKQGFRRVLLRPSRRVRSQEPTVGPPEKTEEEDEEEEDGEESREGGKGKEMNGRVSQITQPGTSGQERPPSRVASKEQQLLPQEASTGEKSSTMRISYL

[5] = molecular target: Somatostatin receptor type 4 (Homo sapiens, UniProt P31391); experiment: In vitro inhibition of [125I][Leu8,D-Trp22,Tyr25] somatostatin 28 binding to human somatostatin receptor type 4 expressed in CCL39 cells; (n=3); assay type: cell-based
Somatostatin receptor type 4, sequence (P31391 whole entry): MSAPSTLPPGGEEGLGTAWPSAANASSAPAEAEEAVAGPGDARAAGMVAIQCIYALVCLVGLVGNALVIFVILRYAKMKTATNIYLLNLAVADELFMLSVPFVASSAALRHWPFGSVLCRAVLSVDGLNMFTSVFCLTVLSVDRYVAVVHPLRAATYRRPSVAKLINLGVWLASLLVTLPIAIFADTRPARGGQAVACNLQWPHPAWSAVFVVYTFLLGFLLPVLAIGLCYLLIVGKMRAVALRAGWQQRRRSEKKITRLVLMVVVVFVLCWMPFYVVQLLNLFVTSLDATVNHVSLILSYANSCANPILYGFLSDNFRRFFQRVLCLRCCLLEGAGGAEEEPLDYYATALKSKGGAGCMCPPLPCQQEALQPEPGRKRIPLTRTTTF
Summary of the method: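 Membrane pellets from CCL39 cells stably expressing hsst4 were sectioned onto slides for receptor autoradiography. Full displacement of the universal somatostatin radioligand used unlabeled peptide at 0.1–1000 nM, with somatostatin 28 run in parallel at the same concentrations. Values are mean ± SD.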

[6] = molecular target: T1, Somatostatin receptor type 2; experiment: Relative effective concentration against human somatostatin receptor type 2 expressed in CHO cells; (n=3); assay type: cell-based
Summary of the method: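 Dual-tracer internalization in CHO cells stably expressing N-terminally tagged hsst2 (90000–120000 cells/well, plated the day before). Acid wash at pH 5 removed surface-bound activity; nonspecific uptake was taken with 5 µM TOC; triplicates. EC50 is expressed relative to [125I]TOC.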

[7] = molecular target: Somatostatin receptor type 2 (Rattus norvegicus) (UniProt P30680); experiment: In vivo tumor accumulation was determined in nude mice bearing rat pancreatic AR42J tumor cell expressed with somatostatin receptor type 2;60 min p.i.; (n=3-5); assay type: functional, organism-based; conditions: AR-42J
Somatostatin receptor type 2 (Rattus norvegicus), sequence (P30680 whole entry): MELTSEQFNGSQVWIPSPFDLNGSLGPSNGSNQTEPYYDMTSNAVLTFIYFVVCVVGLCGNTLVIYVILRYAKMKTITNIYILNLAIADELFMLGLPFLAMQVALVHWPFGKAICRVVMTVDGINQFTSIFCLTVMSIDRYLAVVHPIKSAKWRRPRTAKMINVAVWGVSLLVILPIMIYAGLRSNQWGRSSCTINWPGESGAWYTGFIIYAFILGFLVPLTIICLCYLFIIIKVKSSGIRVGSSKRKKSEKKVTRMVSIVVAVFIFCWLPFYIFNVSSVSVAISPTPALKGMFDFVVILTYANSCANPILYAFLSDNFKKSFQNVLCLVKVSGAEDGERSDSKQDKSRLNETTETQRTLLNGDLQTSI
Summary of the method: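 Female Swiss nu/nu mice, 6–8 weeks, were inoculated s.c. in the flank with (2.5–5) × 10⁶ AR42J cells in serum-free RPMI 1640 and used after 10 days (tumors 150–500 mg). About 370 kBq of radioiodinated peptide in 100 µL PBS pH 7.4 was given i.v. into the tail vein. Tumor was excised 60 min p.i. and gamma-counted; results are % ID/g.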

[8] = tested as the 123I-labelled form

IC50 ([1]; cho-k1) [nM] | IC50 [2] [nM] | IC50 [3] [nM] | IC50 ([4]; ccl39) [nM] | IC50 [5] [nM] | ID/g [7, 8] [%] | Compound | also measured
> 10000 | 377 | 0.2 | > 1000 | 300 | – | GALLIUM OXODOTREOTIDE | –
– | – | – | – | – | – | C[C@@H](O)[C@H](CO)NC(=O)[C@@H]1CSSC[C@H](NC(=O)[C@@H](Cc2ccccc2)NC[C@]2(O)OC[C@H](O)[C@@H](O[C@@H]3O[C@@H](CO)[C@@H](O)[C@H](O)[C@@H]3O)[C@@H]2O)C(=O)N[C@@H](Cc2ccc(O)c([123I])c2)C(=O)N[C@H](Cc2c[nH]c3ccccc23)C(=O)N[C@@H](CCCCN)C(=O)N[C@@H]([C@@H](C)O)C(=O)N1 | EC50 ([6]; cho): 1.12 nM
> 1000 | 521 | 2 | > 1000 | 1030 | – | C[C@@H](O)[C@H](NC(=O)[C@@H]1CSSC[C@H](NC(=O)[C@@H](Cc2ccccc2)NC[C@@]2(O)OC[C@@H](O)[C@@H](O)[C@@H]2O)C(=O)N[C@@H](Cc2ccc(O)c(I)c2)C(=O)N[C@H](Cc2c[nH]c3ccccc23)C(=O)N[C@@H](CCCCN)C(=O)N[C@@H]([C@@H](C)O)C(=O)N1)C(=O)O | –
– | – | – | – | – | – | C[C@@H](O)[C@H](NC(=O)[C@@H]1CSSC[C@H](NC(=O)[C@H](N)Cc2ccccc2)C(=O)N[C@@H](Cc2ccc(O)c([123I])c2)C(=O)N[C@H](Cc2c[nH]c3ccccc23)C(=O)N[C@@H](CCCCN)C(=O)N[C@@H]([C@@H](C)O)C(=O)N1)C(=O)O | EC50 [6]: 1.7 nM
– | – | – | – | – | 20.5 | C[C@@H](O)[C@H](NC(=O)[C@@H]1CSSC[C@H](NC(=O)[C@@H](Cc2ccccc2)NC[C@H]2O[C@H](O)[C@H](O)[C@@H](O)[C@@H]2O)C(=O)N[C@@H](Cc2ccc(O)c(I)c2)C(=O)N[C@H](Cc2c[nH]c3ccccc23)C(=O)N[C@@H](CCCCN)C(=O)N[C@@H]([C@@H](C)O)C(=O)N1)C(=O)O | –
– | – | – | – | – | 25.1 | C[C@@H](O)[C@H](NC(=O)[C@@H]1CSSC[C@H](NC(=O)[C@H](Cc2ccccc2)NC[C@]2(O)OC[C@H](O)[C@@H](O[C@@H]3O[C@@H](CO)[C@@H](O[C@@H]4O[C@@H](CO)[C@@H](O)[C@H](O)[C@@H]4O)[C@H](O)[C@@H]3O)[C@@H]2O)C(=O)N[C@@H](Cc2ccc(O)c(I)c2)C(=O)N[C@H](Cc2c[nH]c3ccccc23)C(=O)N[C@@H](CCCCN)C(=O)N[C@@H]([C@@H](C)O)C(=O)N1)C(=O)O | –
> 1000 | 64 | 2.2 | 357 | 837 | – | C[C@@H](O)[C@@H]1NC(=O)[C@H](CCCCN)NC(=O)[C@@H](Cc2c[nH]c3ccccc23)NC(=O)[C@H](Cc2ccc(O)c(I)c2)NC(=O)[C@@H](NC(=O)[C@@H](Cc2ccccc2)NC[C@]2(O)OC[C@H](O)[C@@H](O)[C@@H]2O)CSSC[C@@H](C(=O)N[C@H](CO)[C@@H](C)O)NC1=O | –
> 10000 | 75 | 1.2 | 243 | > 1000 | – | C[C@@H](O)[C@H](CO)NC(=O)[C@@H]1CSSC[C@H](NC(=O)[C@@H](Cc2ccccc2)NC[C@]2(O)OC[C@H](O)[C@@H](O[C@@H]3O[C@@H](CO)[C@@H](O)[C@H](O)[C@@H]3O)[C@@H]2O)C(=O)N[C@@H](Cc2ccc(O)c(I)c2)C(=O)N[C@H](Cc2c[nH]c3ccccc23)C(=O)N[C@@H](CCCCN)C(=O)N[C@@H]([C@@H](C)O)C(=O)N1 | –
– | – | – | – | – | – | C[C@@H](O)[C@H](NC(=O)[C@@H]1CSSC[C@H](NC(=O)[C@@H](Cc2ccccc2)NC(=O)CN2CCN(CC(=O)O)CCN(CC(=O)O)CCN(CC(=O)O)CC2)C(=O)N[C@@H](Cc2ccc(O)cc2)C(=O)N[C@H](Cc2c[nH]c3ccccc23)C(=O)N[C@@H](CCCCN)C(=O)N[C@@H]([C@@H](C)O)C(=O)N1)C(=O)O | IC50 [1]: > 10000 nM; IC50 [4]: > 1000 nM
– | – | – | – | – | 21.2 | C[C@@H](O)[C@H](NC(=O)[C@@H]1CSSC[C@H](NC(=O)[C@H](N)Cc2ccccc2)C(=O)N[C@@H](Cc2ccc(O)c(I)c2)C(=O)N[C@H](Cc2c[nH]c3ccccc23)C(=O)N[C@@H](CCCCN)C(=O)N[C@@H]([C@@H](C)O)C(=O)N1)C(=O)O | –
– | – | – | – | – | 8.7 | C[C@@H](O)[C@H](CO)NC(=O)[C@@H]1CSSC[C@H](NC(=O)[C@H](Cc2ccccc2)NC[C@]2(O)OC[C@H](O)[C@@H](O)[C@@H]2O)C(=O)N[C@@H](Cc2ccc(O)c(I)c2)C(=O)N[C@H](Cc2c[nH]c3ccccc23)C(=O)N[C@@H](CCCCN)C(=O)N[C@@H]([C@@H](C)O)C(=O)N1 | –
> 10000 | 110 | 1.1 | 210 | > 1000 | – | C[C@@H](O)[C@H](CO)NC(=O)[C@@H]1CSSC[C@H](NC(=O)[C@@H](Cc2ccccc2)NC[C@]2(O)OC[C@H](O)[C@@H](O[C@@H]3O[C@@H](CO)[C@@H](O[C@@H]4O[C@@H](CO)[C@@H](O)[C@H](O)[C@@H]4O)[C@H](O)[C@@H]3O)[C@@H]2O)C(=O)N[C@@H](Cc2ccc(O)c(I)c2)C(=O)N[C@H](Cc2c[nH]c3ccccc23)C(=O)N[C@@H](CCCCN)C(=O)N[C@@H]([C@@H](C)O)C(=O)N1 | –
> 1000 | 413 | – | 491 | 482 | – | C[C@@H](O)[C@H](NC(=O)[C@@H]1CSSC[C@H](NC(=O)[C@@H](Cc2ccccc2)NC(=O)CCS[C@@H]2O[C@@H](CO)[C@H](O)[C@H](O)[C@@H]2O)C(=O)N[C@@H](Cc2ccc(O)c(I)c2)C(=O)N[C@H](Cc2c[nH]c3ccccc23)C(=O)N[C@@H](CCCCN)C(=O)N[C@@H]([C@@H](C)O)C(=O)N1)C(=O)O | –
– | – | – | – | – | 4.9 | C[C@@H](O)[C@H](CO)NC(=O)[C@@H]1CSSC[C@H](NC(=O)[C@H](Cc2ccccc2)NC[C@]2(O)OC[C@H](O)[C@@H](O[C@@H]3O[C@@H](CO)[C@@H](O[C@@H]4O[C@@H](CO)[C@@H](O)[C@H](O)[C@@H]4O)[C@H](O)[C@@H]3O)[C@@H]2O)C(=O)N[C@@H](Cc2ccc(O)c(I)c2)C(=O)N[C@H](Cc2c[nH]c3ccccc23)C(=O)N[C@@H](CCCCN)C(=O)N[C@@H]([C@@H](C)O)C(=O)N1 | –
> 1000 | 310 | – | 398 | 356 | – | C[C@@H](O)[C@H](NC(=O)[C@@H]1CSSC[C@H](NC(=O)[C@@H](Cc2ccccc2)NC(=O)CCS[C@@H]2O[C@@H](CO)[C@@H](O)[C@H](O)[C@@H]2O)C(=O)N[C@@H](Cc2ccc(O)c(I)c2)C(=O)N[C@H](Cc2c[nH]c3ccccc23)C(=O)N[C@@H](CCCCN)C(=O)N[C@@H]([C@@H](C)O)C(=O)N1)C(=O)O | –
> 10000 | – | – | – | > 10000 | – | EDOTREOTIDE YTTRIUM | –
> 10000 | 327 | 0.95 | 823 | 823 | – | C[C@@H](O)[C@H](NC(=O)[C@@H]1CSSC[C@H](NC(=O)[C@@H](Cc2ccccc2)NC[C@]2(O)OC[C@H](O)[C@@H](O[C@@H]3O[C@@H](CO)[C@@H](O[C@@H]4O[C@@H](CO)[C@@H](O)[C@H](O)[C@@H]4O)[C@H](O)[C@@H]3O)[C@@H]2O)C(=O)N[C@@H](Cc2ccc(O)c(I)c2)C(=O)N[C@H](Cc2c[nH]c3ccccc23)C(=O)N[C@@H](CCCCN)C(=O)N[C@@H]([C@@H](C)O)C(=O)N1)C(=O)O | –
– | – | – | – | – | 11.2 | C[C@@H](O)[C@H](NC(=O)[C@@H]1CSSC[C@H](NC(=O)[C@H](Cc2ccccc2)NC[C@]2(O)OC[C@H](O)[C@@H](O[C@@H]3O[C@@H](CO)[C@@H](O)[C@H](O)[C@@H]3O)[C@@H]2O)C(=O)N[C@@H](Cc2ccc(O)c(I)c2)C(=O)N[C@H](Cc2c[nH]c3ccccc23)C(=O)N[C@@H](CCCCN)C(=O)N[C@@H]([C@@H](C)O)C(=O)N1)C(=O)O | –
– | – | – | – | – | 5.2 | C[C@@H](O)[C@H](CO)NC(=O)[C@@H]1CSSC[C@H](NC(=O)[C@H](Cc2ccccc2)NC[C@]2(O)OC[C@H](O)[C@@H](O[C@@H]3O[C@@H](CO)[C@@H](O)[C@H](O)[C@@H]3O)[C@@H]2O)C(=O)N[C@@H](Cc2ccc(O)c(I)c2)C(=O)N[C@H](Cc2c[nH]c3ccccc23)C(=O)N[C@@H](CCCCN)C(=O)N[C@@H]([C@@H](C)O)C(=O)N1 | –
> 10000 | 210 | 0.78 | 757 | 797 | – | C[C@@H](O)[C@H](NC(=O)[C@@H]1CSSC[C@H](NC(=O)[C@@H](Cc2ccccc2)NC[C@]2(O)OC[C@H](O)[C@@H](O[C@@H]3O[C@@H](CO)[C@@H](O)[C@H](O)[C@@H]3O)[C@@H]2O)C(=O)N[C@@H](Cc2ccc(O)c(I)c2)C(=O)N[C@H](Cc2c[nH]c3ccccc23)C(=O)N[C@@H](CCCCN)C(=O)N[C@@H]([C@@H](C)O)C(=O)N1)C(=O)O | –
– | – | – | – | – | – | C[C@@H](O)[C@H](CO)NC(=O)[C@@H]1CSSC[C@H](NC(=O)[C@@H](N)Cc2ccccc2)C(=O)N[C@@H](Cc2ccc(O)c(I)c2)C(=O)N[C@H](Cc2c[nH]c3ccccc23)C(=O)N[C@@H](CCCCN)C(=O)N[C@@H]([C@@H](C)O)C(=O)N1 | ID/g ([7]; tested as the 125I-labelled form): 5.5%
